Experiments:
PBMC = assay: Antiinflammatory activity in human PBMC assessed as inhibition of LPS-induced TNF-alpha production; type: functional, cell-based
Summary of the method: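 Human peripheral blood mononuclear cells stimulated with LPS. Read-out is inhibition of TNF-α production, reported as pIC50.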

[1] = target: T1, Inhibitor of nuclear factor kappa-B kinase subunit epsilon (Homo sapiens, UniProt Q14164); assay: Inhibition of IKK-epsilon
T1 sequence (Q14164 whole entry): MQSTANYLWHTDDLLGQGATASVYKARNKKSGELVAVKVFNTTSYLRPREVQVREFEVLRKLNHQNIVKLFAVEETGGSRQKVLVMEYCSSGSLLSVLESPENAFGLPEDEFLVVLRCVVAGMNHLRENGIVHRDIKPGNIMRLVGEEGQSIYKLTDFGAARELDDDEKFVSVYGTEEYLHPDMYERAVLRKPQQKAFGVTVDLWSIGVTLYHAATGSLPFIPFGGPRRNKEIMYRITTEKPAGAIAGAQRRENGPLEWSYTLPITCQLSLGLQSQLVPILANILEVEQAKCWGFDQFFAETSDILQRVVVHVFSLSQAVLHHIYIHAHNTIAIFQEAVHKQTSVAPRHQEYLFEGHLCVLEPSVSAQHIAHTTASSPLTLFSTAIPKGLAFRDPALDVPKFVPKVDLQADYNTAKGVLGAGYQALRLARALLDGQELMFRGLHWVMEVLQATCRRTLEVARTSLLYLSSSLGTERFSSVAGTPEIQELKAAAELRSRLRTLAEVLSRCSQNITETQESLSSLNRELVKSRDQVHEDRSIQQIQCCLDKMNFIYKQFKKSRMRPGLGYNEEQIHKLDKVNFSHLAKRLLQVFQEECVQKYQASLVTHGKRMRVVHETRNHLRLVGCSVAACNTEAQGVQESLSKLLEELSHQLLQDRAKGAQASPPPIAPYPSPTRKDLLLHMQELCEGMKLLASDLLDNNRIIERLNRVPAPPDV

[2] = target: T2, Serine/threonine-protein kinase TBK1 (Homo sapiens, UniProt Q9UHD2); assay: Inhibition of TBK-1
T2 sequence (Q9UHD2 whole entry): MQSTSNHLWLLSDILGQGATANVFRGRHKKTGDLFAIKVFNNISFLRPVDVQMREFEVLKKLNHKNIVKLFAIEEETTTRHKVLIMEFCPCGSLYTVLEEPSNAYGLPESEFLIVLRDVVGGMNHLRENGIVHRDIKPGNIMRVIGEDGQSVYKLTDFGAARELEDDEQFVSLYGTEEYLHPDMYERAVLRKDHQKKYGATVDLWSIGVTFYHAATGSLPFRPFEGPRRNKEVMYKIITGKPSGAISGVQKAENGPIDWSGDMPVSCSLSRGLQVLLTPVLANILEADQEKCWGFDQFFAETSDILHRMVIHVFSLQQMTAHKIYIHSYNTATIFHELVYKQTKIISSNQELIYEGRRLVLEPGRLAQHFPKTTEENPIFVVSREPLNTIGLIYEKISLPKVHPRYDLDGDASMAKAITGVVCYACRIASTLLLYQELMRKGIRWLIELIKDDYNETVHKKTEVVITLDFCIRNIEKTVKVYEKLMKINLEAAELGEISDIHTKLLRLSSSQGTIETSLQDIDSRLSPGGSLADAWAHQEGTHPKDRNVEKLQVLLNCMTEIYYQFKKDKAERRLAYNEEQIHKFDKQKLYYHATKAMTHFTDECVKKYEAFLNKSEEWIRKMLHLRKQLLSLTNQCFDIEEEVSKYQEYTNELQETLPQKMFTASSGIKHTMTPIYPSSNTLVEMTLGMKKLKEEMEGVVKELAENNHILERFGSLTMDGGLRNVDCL

[3] = target: T3, Receptor-type tyrosine-protein kinase FLT3 (Homo sapiens, UniProt P36888); assay: Binding affinity to FLT3 assessed as dissociation constant
T3 sequence (P36888 whole entry): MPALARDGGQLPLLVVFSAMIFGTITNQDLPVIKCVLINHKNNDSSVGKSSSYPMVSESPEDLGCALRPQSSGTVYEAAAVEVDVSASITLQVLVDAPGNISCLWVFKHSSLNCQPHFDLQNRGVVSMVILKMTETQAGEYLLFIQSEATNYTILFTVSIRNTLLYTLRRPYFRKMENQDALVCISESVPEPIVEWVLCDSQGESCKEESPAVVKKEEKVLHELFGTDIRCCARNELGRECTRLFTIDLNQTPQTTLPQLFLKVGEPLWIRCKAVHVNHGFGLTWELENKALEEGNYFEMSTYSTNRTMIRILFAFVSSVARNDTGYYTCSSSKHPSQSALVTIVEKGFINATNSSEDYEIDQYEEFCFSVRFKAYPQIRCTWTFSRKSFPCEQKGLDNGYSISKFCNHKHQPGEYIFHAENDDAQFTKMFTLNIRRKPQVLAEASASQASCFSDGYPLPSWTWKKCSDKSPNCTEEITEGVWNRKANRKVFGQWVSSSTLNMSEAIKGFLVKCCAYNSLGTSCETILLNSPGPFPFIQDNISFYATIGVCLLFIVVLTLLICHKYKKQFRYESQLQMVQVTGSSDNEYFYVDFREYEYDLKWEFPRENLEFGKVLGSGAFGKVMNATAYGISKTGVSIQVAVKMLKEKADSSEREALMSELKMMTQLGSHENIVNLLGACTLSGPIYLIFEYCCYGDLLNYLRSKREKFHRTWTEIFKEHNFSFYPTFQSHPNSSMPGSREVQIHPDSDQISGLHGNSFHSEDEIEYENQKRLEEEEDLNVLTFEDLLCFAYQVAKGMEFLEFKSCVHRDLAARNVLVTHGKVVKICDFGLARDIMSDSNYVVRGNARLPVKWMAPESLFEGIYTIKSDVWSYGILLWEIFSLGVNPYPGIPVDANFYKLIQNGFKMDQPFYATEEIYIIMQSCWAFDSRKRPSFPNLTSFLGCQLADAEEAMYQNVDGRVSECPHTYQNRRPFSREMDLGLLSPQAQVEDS

IC50 [1]: > 3160 nM | IC50 [2]: > 3160 nM | Kd [3]: 1260 nM
Structure (SMILES): CCCS(=O)(=O)N1CCC(c2c[nH]c3c(C(N)=O)cc(-c4ccccc4)cc23)CC1
IC50 (PBMC): 631 nM

From ChEMBL document CHEMBL1759890, “3,5-Disubstituted-indole-7-carboxamides: the discovery of a novel series of potent, selective inhibitors of IKK-β” (Bioorg Med Chem Lett, 2011)
